Article PMC8712509 (International Journal of Nanomedicine, 2021)

What was measured:
[1] = Biodistribution in major organs; assay type: in vivo; conditions: ICR mice, single 10.0 mg/kg iv
[2] = Pharmacokinetics in plasma; assay type: in vivo; conditions: ICR mice, single 10.0 mg/kg iv
SGC-7901 cells = assay: Cytotoxicity assay; assay type: cell-based, Human; conditions: SGC-7901, MTT, n=3
In short: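 SGC-7901 cells were grown in RPMI-1640 with 10% FBS, 1% penicillin and 1% streptomycin at 37°C, 5% CO2. Log-phase cells were seeded in triplicate at 1.0×10^4 cells/well overnight. Free drug or liposomal test formulations (1.0–100.0 µg/mL drug) were added for 24, 48 or 72 h. MTT (5.0 mg/mL stock) was added for 4 h, then DMSO, and OD read at 490 nm. IC50 was derived from viability.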

O=C1[O][Pt]2([NH][C@@H]3CCCC[C@H]3[NH]2)[O]C1=O (relative stereo) [OXA, (1R-trans)-(1,2-cyclohexanediamine-N,N’)[oxalic acid (2-)-O,O’] platinum]
OXA concentration in heart ([1]; 0.5 h): 8.59 ± 0.06 µg/g
OXA concentration in kidneys ([1]; 0.5 h): 8.73 ± 0.45 µg/g
OXA concentration in liver ([1]; 0.5 h): 14.00 ± 0.30 µg/g
OXA concentration in lungs ([1]; 0.5 h): 4.60 ± 0.13 µg/g
OXA concentration in spleen ([1]; 0.5 h): 14.27 ± 0.44 µg/g
OXA concentration in heart ([1]; 1 h): 10.27 ± 0.44 µg/g
OXA concentration in kidneys ([1]; 1 h): 4.02 ± 0.61 µg/g
OXA concentration in liver ([1]; 1 h): 12.49 ± 0.56 µg/g
OXA concentration in lungs ([1]; 1 h): 3.70 ± 0.22 µg/g
OXA concentration in spleen ([1]; 1 h): 13.40 ± 0.80 µg/g
OXA concentration in heart ([1]; 2 h): 6.79 ± 0.40 µg/g
OXA concentration in kidneys ([1]; 2 h): 2.85 ± 0.27 µg/g
OXA concentration in liver ([1]; 2 h): 12.50 ± 0.58 µg/g
OXA concentration in lungs ([1]; 2 h): 4.35 ± 0.63 µg/g
OXA concentration in spleen ([1]; 2 h): 13.21 ± 0.22 µg/g
OXA concentration in heart ([1]; 4 h): 5.55 ± 0.45 µg/g
OXA concentration in kidneys ([1]; 4 h): 2.36 ± 0.70 µg/g
OXA concentration in liver ([1]; 4 h): 10.91 ± 1.56 µg/g
OXA concentration in lungs ([1]; 4 h): 4.98 ± 0.18 µg/g
OXA concentration in spleen ([1]; 4 h): 10.35 ± 1.53 µg/g
OXA concentration in heart ([1]; 6 h): 4.22 ± 0.14 µg/g
OXA concentration in kidneys ([1]; 6 h): 2.84 ± 0.25 µg/g
OXA concentration in liver ([1]; 6 h): 8.87 ± 0.40 µg/g
OXA concentration in lungs ([1]; 6 h): 4.54 ± 0.90 µg/g
OXA concentration in spleen ([1]; 6 h): 10.56 ± 0.56 µg/g
OXA concentration in heart ([1]; 8 h): 3.26 ± 0.34 µg/g
OXA concentration in kidneys ([1]; 8 h): 2.65 ± 0.12 µg/g
OXA concentration in liver ([1]; 8 h): 7.06 ± 0.44 µg/g
OXA concentration in lungs ([1]; 8 h): 3.94 ± 0.12 µg/g
OXA concentration in spleen ([1]; 8 h): 4.81 ± 0.33 µg/g
AUC(0-t), heart ([1]; n=3): 48.080 ± 1.690 µg·h/g
AUC(0-t), kidneys ([1]; n=3): 27.380 ± 1.870 µg·h/g
AUC(0-t), liver ([1]; n=3): 87.870 ± 1.360 µg·h/g
AUC(0-t), lungs ([1]; n=3): 34.130 ± 1.960 µg·h/g
AUC(0-t), spleen ([1]; n=3): 118.170 ± 4.560 µg·h/g
AUC(0-∞), heart ([1]; n=3): 68.591 ± 5.210 µg·h/g
AUC(0-∞), kidneys ([1]; n=3): 69.442 ± 5.640 µg·h/g
AUC(0-∞), liver ([1]; n=3): 161.538 ± 3.960 µg·h/g
AUC(0-∞), lungs ([1]; n=3): 106.955 ± 9.140 µg·h/g
AUC(0-∞), spleen ([1]; n=3): 128.580 ± 9.360 µg·h/g
MRT, heart ([1]; n=3): 5.574 ± 0.980 h
MRT, kidneys ([1]; n=3): 16.594 ± 2.220 h
MRT, liver ([1]; n=3): 9.330 ± 1.020 h
MRT, lungs ([1]; n=3): 17.707 ± 1.990 h
MRT, spleen ([1]; n=3): 5.990 ± 0.230 h
last time at which OXA was detectable in plasma (undetectable after) [2]: 8 h
plasma concentration of OXA ([2]; 0.08 h): 28590 ± 920 ng/mL
plasma concentration of OXA ([2]; 0.17 h): 25030 ± 320 ng/mL
plasma concentration of OXA ([2]; 0.50 h): 4490 ± 350 ng/mL
plasma concentration of OXA ([2]; 1 h): 3200 ± 100 ng/mL
plasma concentration of OXA ([2]; 2 h): 2860 ± 240 ng/mL
plasma concentration of OXA ([2]; 4 h): 1990 ± 120 ng/mL
plasma concentration of OXA ([2]; 6 h): 1500 ± 700 ng/mL
plasma concentration of OXA ([2]; 8 h): 640 ± 110 ng/mL
CL ([2]; plasma, n=3): 5.53 ± 1.5 mL/min/kg
CLz ([2]; plasma, n=3): 5.85 ± 0.217 mL/min/kg
K10 ([2]; plasma, n=3): 1.319 ± 0.250 h⁻¹
K12 ([2]; plasma, n=3): 5.632 ± 0.360 h⁻¹
K21 ([2]; plasma, n=3): 0.828 ± 0.070 h⁻¹
MRT(0-t) ([2]; plasma, n=3): 2.535 ± 0.520 H
MRT(0-∞) ([2]; plasma, n=3): 4.319 ± 0.130 H
T1/2z ([2]; plasma, n=3): 4.995 ± 0.360 H
Tmax ([2]; plasma, n=3): 0.250 ± 0.015 H
t1/2α ([2]; plasma, n=3): 0.215 ± 0.077 H
t1/2β (elimination half-life) ([2]; plasma, n=3): 3.214 ± 0.420 H
IC50 (SGC-7901 cells; 48 h): 15.87 ± 0.27 µg/mL
IC50 (SGC-7901 cells; 72 h): 14.17 ± 0.14 µg/mL
